Measured values taken from ChEMBL document CHEMBL1149797, “Synthesis and in vitro antibacterial activities of novel oxazolidinones” (Eur J Med Chem, 2008).
Converted amounts (≈) assume the structure as drawn.

Assays:
Format in all cases: functional
Enterococcus faecalis [1] = assay: Antibacterial activity against Enterococcus faecalis ATCC 35550 by broth microdilution technique
In short: (§1)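 Broth microdilution per CLSI (NCCLS) guidelines. Compounds were dissolved in DMSO with water added to give an 80% DMSO stock, then diluted 1:10 to working solutions in water or medium. They were tested at 0.125, 0.25, 0.5, 1, 2, 4, 8 and 16 (two-fold series) against the final inoculum. Each run included sterility controls and vehicle controls (plain medium; 4%, 2%, 1% DMSO). MIC was read as growth inhibition.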

[2] = system: Staphylococcus epidermidis; assay: Antibacterial activity against Staphylococcus epidermidis ATCC 155 by broth microdilution technique; in short: as §1
Staphylococcus aureus [3] = assay: Antibacterial activity against Staphylococcus aureus ATCC 25923 by broth microdilution technique; in short: as §1
Bacillus pumilus = assay: Antibacterial activity against Bacillus pumilus ATCC 14884 by broth microdilution technique; in short: as §1
Streptococcus pyogenes = assay: Antibacterial activity against Streptococcus pyogenes ATCC 14289 by broth microdilution technique; in short: as §1
Bacillus cereus = assay: Antibacterial activity against Bacillus cereus ATCC 11778 by broth microdilution technique; in short: as §1
Staphylococcus aureus [4] = assay: Antibacterial activity against linezolid-resistant Staphylococcus aureus NRS 119 with G 2576T mutation by broth microdilution technique
In short: (§2)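 Broth microdilution per NCCLS/CLSI. Compounds dissolved in DMSO with water added to give an 80% DMSO stock. Stock diluted 1:10 in 4-8% DMSO in water or medium to make the working solution. Tested at […]. Sterility controls run with each set. Inoculum viability controls included plain medium and 4%, 2% and 1% DMSO vehicle. MIC taken as growth inhibition.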

Enterococcus faecalis [5] = assay: Antibacterial activity against Enterococcus faecalis ATCC 14506 by broth microdilution technique; in short: as §1
Streptococcus pneumoniae = assay: Antibacterial activity against multidrug-resistant Streptococcus pneumoniae ATCC 700904 by broth microdilution technique; in short: as §2
Staphylococcus aureus [6] = assay: Antibacterial activity against Staphylococcus aureus ATCC 9144 by broth microdilution technique; in short: as §2
Staphylococcus aureus [7] = assay: Antibacterial activity against methicillin-resistant Staphylococcus aureus ATCC 700699 by broth microdilution technique; in short: as §2
Enterococcus faecium = assay: Antibacterial activity against vancomycin-resistant Enterococcus faecium ATCC 700221 by broth microdilution technique; in short: as §2
Staphylococcus aureus [8] = assay: Antibacterial activity against linezolid-resistant Staphylococcus aureus NRS 120 with G 2576T mutation by broth microdilution technique; in short: as §2
Enterococcus faecalis [9] = assay: Antibacterial activity against multidrug-resistant Enterococcus faecalis ATCC 700802 by broth microdilution technique; in short: as §2
Staphylococcus aureus [10] = assay: Antibacterial activity against Staphylococcus aureus ATCC 29213 by broth microdilution technique; in short: as §2
Staphylococcus aureus [11] = assay: Antibacterial activity against Staphylococcus aureus ATCC 14154 by broth microdilution technique; in short: as §2

Row | MIC (Enterococcus faecalis [1]) [µg/mL] | MIC [2] [µg/mL] | MIC (Staphylococcus aureus [3]) [µg/mL] | MIC (Bacillus pumilus) [µg/mL] | MIC (Streptococcus pyogenes) [µg/mL] | MIC (Bacillus cereus) [µg/mL] | Compound | MIC (Staphylococcus aureus [4]) [µg/mL] | MIC (Enterococcus faecalis [5]) [µg/mL] | MIC (Streptococcus pneumoniae) [µg/mL] | MIC (Staphylococcus aureus [6]) [µg/mL] | MIC (Staphylococcus aureus [7]) [µg/mL] | MIC (Enterococcus faecium) [µg/mL] | MIC (Staphylococcus aureus [8]) [µg/mL] | MIC (Enterococcus faecalis [9]) [µg/mL] | MIC (Staphylococcus aureus [10]) [µg/mL] | MIC (Staphylococcus aureus [11]) [µg/mL]
1 | 0.5 (≈ 1.1 µM) | 1 (≈ 2.19 µM) | 0.5 (≈ 1.1 µM) | 0.5 (≈ 1.1 µM) |  | 0.5 (≈ 1.1 µM) | CC(=O)NC[C@H]1CN(c2ccc(N3CCN(C(=O)/C=C/c4ccco4)CC3)c(F)c2)C(=O)O1 |  |  |  |  |  |  |  |  |  | 
2 | 0.5 (≈ 1.06 µM) | 0.5 (≈ 1.06 µM) | 1 (≈ 2.12 µM) | 0.5 (≈ 1.06 µM) | 1 (≈ 2.12 µM) | 0.5 (≈ 1.06 µM) | CC(=O)NC[C@H]1CN(c2ccc(N3CCN(C(=O)/C=C/c4cccs4)CC3)c(F)c2)C(=O)O1 |  |  |  |  |  |  |  |  |  | 
3 | 2 (≈ 4.52 µM) | 8 (≈ 18.1 µM) | 2 (≈ 4.52 µM) | 2 (≈ 4.52 µM) | 0.5 (≈ 1.13 µM) | 0.5 (≈ 1.13 µM) | CC(=O)NC[C@H]1CN(c2ccc(N3CCN(C/C=C/c4ccco4)CC3)c(F)c2)C(=O)O1 |  |  |  |  |  |  |  |  |  | 
4 | 1 (≈ 2.13 µM) | 0.5 (≈ 1.06 µM) | 2 (≈ 4.25 µM) | 1 (≈ 2.13 µM) | 0.5 (≈ 1.06 µM) | 1 (≈ 2.13 µM) | CC(=O)NC[C@H]1CN(c2ccc(N3CCN(C(=O)/C=C/c4ccc(C)o4)CC3)c(F)c2)C(=O)O1 |  |  |  |  |  |  |  |  |  | 
5 | 1 (≈ 2.05 µM) | 0.5 (≈ 1.03 µM) | 1 (≈ 2.05 µM) | 0.25 (≈ 0.513 µM) | 0.12 (≈ 0.246 µM) | 0.25 (≈ 0.513 µM) | CC(=O)NC[C@H]1CN(c2ccc(N3CCN(C/C=C/c4ccc([N+](=O)[O-])o4)CC3)c(F)c2)C(=O)O1 |  |  |  |  |  |  |  |  |  | 

Continued, compound first:

Row | Compound | MIC (Enterococcus faecalis [1]) [µg/mL] | MIC [2] [µg/mL] | MIC (Staphylococcus aureus [3]) [µg/mL] | MIC (Bacillus pumilus) [µg/mL] | MIC (Streptococcus pyogenes) [µg/mL] | MIC (Bacillus cereus) [µg/mL] | MIC (Staphylococcus aureus [4]) [µg/mL] | MIC (Enterococcus faecalis [5]) [µg/mL] | MIC (Streptococcus pneumoniae) [µg/mL] | MIC (Staphylococcus aureus [6]) [µg/mL] | MIC (Staphylococcus aureus [7]) [µg/mL] | MIC (Enterococcus faecium) [µg/mL] | MIC (Staphylococcus aureus [8]) [µg/mL] | MIC (Enterococcus faecalis [9]) [µg/mL] | MIC (Staphylococcus aureus [10]) [µg/mL] | MIC (Staphylococcus aureus [11]) [µg/mL]
6 | CC(=O)NC[C@H]1CN(c2ccc(N3CCN(C(=O)/C=C/c4ccncc4)CC3)c(F)c2)C(=O)O1 | 2 (≈ 4.28 µM) | 2 (≈ 4.28 µM) | 4 (≈ 8.56 µM) | 1 (≈ 2.14 µM) | 0.5 (≈ 1.07 µM) | 1 (≈ 2.14 µM) |  |  |  |  |  |  |  |  |  | 
7 | CC(=O)NC[C@H]1CN(c2ccc(N3CCN(C(=O)/C=C/c4ccc[nH]4)CC3)c(F)c2)C(=O)O1 | 1 (≈ 2.2 µM) | 0.5 (≈ 1.1 µM) | 1 (≈ 2.2 µM) | 1 (≈ 2.2 µM) | 1 (≈ 2.2 µM) | 1 (≈ 2.2 µM) |  |  |  |  |  |  |  |  |  | 
8 | CC(=O)NC[C@H]1CN(c2ccc(N3CCN(C(=O)/C=C/c4ccsc4)CC3)c(F)c2)C(=O)O1 | 0.5 (≈ 1.06 µM) | 1 (≈ 2.12 µM) | 0.5 (≈ 1.06 µM) | 0.5 (≈ 1.06 µM) |  | 0.5 (≈ 1.06 µM) |  |  |  |  |  |  |  |  |  | 
9 | CC(=O)NC[C@H]1CN(c2ccc(N3CCN(C(=O)/C=C/c4ccc([N+](=O)[O-])o4)CC3)c(F)c2)C(=O)O1 | 0.25 (≈ 0.499 µM) | ≤ 0.12 | 0.12 (≈ 0.239 µM) | ≤ 0.12 | ≤ 0.12 | ≤ 0.12 | 2 (≈ 3.99 µM) | 0.25 (≈ 0.499 µM) | 0.25 (≈ 0.499 µM) | 0.12 (≈ 0.239 µM) | 0.12 (≈ 0.239 µM) | 0.12 (≈ 0.239 µM) | 2 (≈ 3.99 µM) | 0.5 (≈ 0.997 µM) | 0.12 (≈ 0.239 µM) | 0.12 (≈ 0.239 µM)
10 | CC(=O)NC[C@H]1CN(c2ccc(N3CCN(C(=O)/C=C/c4ccc(COC(C)=O)o4)CC3)c(F)c2)C(=O)O1 | 4 (≈ 7.57 µM) | 2 (≈ 3.78 µM) | 2 (≈ 3.78 µM) | 4 (≈ 7.57 µM) | 2 (≈ 3.78 µM) | 4 (≈ 7.57 µM) |  |  |  |  |  |  |  |  |  | 
